The values that follow come from ChEMBL document CHEMBL3612047, “Synthesis, antiproliferative activity and possible mechanism of action of novel 2-acetamidobenzamides bearing the 2-phenoxy functionality” (Bioorg Med Chem, 2015).

The test system of experiment [1] is K562. The experiment is described as follows: Induction of apoptosis in human K562 cells assessed as nuclear fragmentation at 10 uM incubated for 48 hrs by Hoechst 33342 staining based fluorescence microscopy. The class given is functional, cell-based. The procedure, abridged: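 K562 cells (8 × 10³/well) on poly-D-lysine-coated wells, allowed to adhere overnight. Stained with Hoechst 33342 for 30 min, washed with PBS, resuspended in medium, then treated at 10 μM for 48 h.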

The test system of experiment [2] is K562. The experiment is described as follows: Induction of apoptosis in human K562 cells assessed as viable cells level at 10 uM incubated for 24 hrs by Annexin-V and propidium iodide staining staining based flow cytometry (reference value: 98%). The class given is functional.
Experiment [3] concerns K562. Briefly: Induction of morphological changes in human K562 cells at 10 and 25 uM incubated for 48 hrs by light microscopy. The class given is functional, cell-based. The procedure, abridged: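 K562 cells (8 × 10³/well) plated on poly-D-lysine-coated wells and treated at 10 or 25 μM for 48 h. Examined by light microscopy at 200× for shape, detachment, cell number and cell size.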

The test system of experiment [4] is K562. The experiment is described as follows: Induction of cell cycle arrest in human K562 cells assessed as accumulation at G0/G1 phase at 10 uM incubated for 48 hrs by propidium iodide staining based flow cytometry (reference value: 56.6%). The class given is functional. In general terms: In flow cytometry, cells or beads pass a laser one at a time.
The subject of experiment [5] is K562. Briefly: Induction of apoptosis in human K562 cells assessed as late apoptotic cells level at 10 uM incubated for 24 hrs by Annexin-V and propidium iodide staining staining based flow cytometry (reference value: 0.2%). The class given is functional.
The nature of experiment [6]: Growth inhibition of human BT549 cells by NCI standard protocol based method. The class given is functional. Particulars: BT-549. In outline:
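NCI full 60-cell-line panel, 5-dose assay to the NCI standard protocol. GI₅₀ is the molar concentration inhibiting 50% net cell growth. Mean graph midpoint is averaged over all lines; where the effect is not reached, the highest tested concentration is used.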

By GI50 is commonly meant the concentration that inhibits growth by half.

The source made the active and inactive calls. No cut-off for these calls is given here.

With `NC(=O)c1cc(I)ccc1NC(=O)COc1ccccc1`, the outcome in experiment [1] and in experiment [3] was Active. Moreover, the results for the Activity in experiment [2], in experiment [4] and in experiment [5] were 62.1%, 45.2% and 12.5%, respectively.
`COc1cc(NC(=O)COc2ccccc2)c(C(N)=O)cc1OC`: the result in experiment [1] and in experiment [3] was Active. Besides, the Activity is 63.3% in experiment [2], 39.4% in experiment [4] and 11.6% in experiment [5]. In experiment [6], the GI50 amounted to 770 nM.
